ANO1 activ: TMEM16A chloride channel activators or potentiators, primary screen, cell-based, HTS. hit rate 0.3% among 340,000. HEK293 TMEM16A/YFP-H148Q/I152L, iodide quench fluorescence; active compounds read low. B-score at 10 µM. AID 623877, 2012;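 active means fluorescence-ratio B-score plate-corrected deviation score at least 3 library SD below zero, with starting fluorescence score within 5 deviations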;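 further: channel opened by trigger with iodide after compound preincubation; score built on the fluorescence ratio of max minus min over baseline; more negative score means more quench and so TMEM16A activation or potentiation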
Target sequence (Q8BHY3 whole entry, looked up): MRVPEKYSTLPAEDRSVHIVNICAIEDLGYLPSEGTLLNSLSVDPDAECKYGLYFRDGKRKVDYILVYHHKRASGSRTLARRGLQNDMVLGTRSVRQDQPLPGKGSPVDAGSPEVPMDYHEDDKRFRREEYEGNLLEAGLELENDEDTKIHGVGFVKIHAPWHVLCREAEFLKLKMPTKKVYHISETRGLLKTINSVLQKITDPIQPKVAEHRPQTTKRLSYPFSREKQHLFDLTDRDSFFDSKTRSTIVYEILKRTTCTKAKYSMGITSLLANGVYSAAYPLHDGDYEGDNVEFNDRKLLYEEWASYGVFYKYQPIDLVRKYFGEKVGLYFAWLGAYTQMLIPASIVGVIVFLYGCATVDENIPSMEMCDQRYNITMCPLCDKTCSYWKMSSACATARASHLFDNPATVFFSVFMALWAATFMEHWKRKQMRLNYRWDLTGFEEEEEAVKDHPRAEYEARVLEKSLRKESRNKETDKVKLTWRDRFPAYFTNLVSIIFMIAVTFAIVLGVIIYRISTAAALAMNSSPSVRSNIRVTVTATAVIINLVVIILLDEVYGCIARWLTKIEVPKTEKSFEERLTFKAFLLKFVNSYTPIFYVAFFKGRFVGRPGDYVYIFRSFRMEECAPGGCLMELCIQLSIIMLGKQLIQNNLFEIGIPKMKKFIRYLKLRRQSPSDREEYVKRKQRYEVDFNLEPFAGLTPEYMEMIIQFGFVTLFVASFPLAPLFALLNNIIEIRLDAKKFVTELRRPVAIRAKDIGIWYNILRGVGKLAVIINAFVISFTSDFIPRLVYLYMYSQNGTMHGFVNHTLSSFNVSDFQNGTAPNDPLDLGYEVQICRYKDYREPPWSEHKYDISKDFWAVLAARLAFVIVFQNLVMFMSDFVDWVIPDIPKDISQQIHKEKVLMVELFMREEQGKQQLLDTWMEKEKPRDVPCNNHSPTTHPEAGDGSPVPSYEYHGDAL
MC4R barr agon: MC4R agonists recruiting beta-arrestin, primary screen, cell-based, luminescence, agonist arm of biased-ligand search; AID 540308, 2011; activation, % at 8.9 µM; hit rate 0.98% among 360,000; U2OS MC4R beta-arrestin complementation; percent of melanotan II response, DMSO zero; Melanocortin receptor 4 (Homo sapiens), P32245;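 active means activation above a per-plate cutoff, the mean activation of sample wells on that plate plus 3 SD, cut at about 8% in these data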
ANO1 block: TMEM16A chloride channel inhibitors, primary screen, cell-based, HTS; HEK293 TMEM16A/YFP iodide influx fluorescence, ionomycin; normalized B-score (activity score, 25-100; higher = stronger inhibition) at 10 µM; hit rate 1.2% among 310,000;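 active means ratio plate-corrected score three or more library SD toward inhibition, starting fluorescence score within five deviations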;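 further: score derived from kinetic fluorescence span divided by baseline fluorescence per well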
MC4R antagonist: MC4R antagonists of cAMP signaling, primary screen, cell-based, TR-FRET, antagonist arm of biased-ligand search. Melanocortin receptor 4 (Homo sapiens), P32245. MC4R-expressing cells, MTII-stimulated cAMP, LANCE TR-FRET. inhibition, % at 6.5 µM. hit rate 0.48% among 360,000. AID 540295, 2011;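 active means inhibition above its plate's cutoff, the mean of tested wells on that plate plus 3 SD, cut at about 29% in these data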
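material = U2OS cells stably expressing human melanocortin 4 receptor (MC4R) | also added = Melanotan II challenge | dosing = single nominal compound dose of 6.5 µM | detection = TR-FRET with Eu-cAMP and labeled anti-cAMP, 671 nm | replication = singlicate | timing = compound 30 min, challenge 1 h, detection 1 h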
Beta cell apopt: inhibitors of cytokine-induced beta cell apoptosis, primary screen, luminescence. INS-1E cytokine-induced death, ATP luminescence, 48 h; percent of positive-control rescue, neutral wells zero. protection from apoptosis, % (test concentration not listed). hit rate 0.8% among 300,000;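 active means Every replicate reaches about 75%, or at least half do and their mean reaches it too, limit read from the data; inconclusive means At least half of replicates reach the limit but their mean does not; inactive means Under half of replicates reach the limit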;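 further: higher means more ATP so stronger rescue from cytokine killing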
CSC inhib: cancer stem cell viability inhibitors, primary screen, luminescence | cancer stem cell-like cells viability | inhibition, % at 7.5 µM | hit rate 1.1% among 300,000 | AID 2717, 2010; in the data active means inhibition above about 75%; inconclusive means no clear call, values can overlap the other calls; tested in HMLE shEcad cells
U2OS cAMP counter: nonselective cAMP signaling inhibitors, parental cells, counter-screen for MC4R biased antagonist project, cell-based, TR-FRET, U2OS, forskolin, triplicate; shares compounds with MC4R antagonist; LANCE TR-FRET; hit rate 26% among 1,600; AID 602193, 2012; inhibition, % at 6.5 µM;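 active means mean inhibition over triplicates above the low-control well mean plus 3 SD, set per campaign, cut at about 13% in these data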;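 further: signal is single emission at 671 nm which falls as cellular cAMP rises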
MC4R cAMP antag: MC4R cAMP antagonists, retest, confirmation, cell-based, TR-FRET. shares compounds with MC4R antagonist. AID 602195, 2012. inhibition, % at 6.5 µM. MC4R-expressing cells, MTII-stimulated cAMP. hit rate 27% among 1,600; in the data active means inhibition above about 29%
A number is an active result; i = inactive; ? = inconclusive; nt = not tested or not shown. In the library only some 3.8% were active in any assay of this set; here they are far more common.

SMILES	ANO1 activ	MC4R barr agon	ANO1 block	MC4R antagonist	Beta cell apopt	CSC inhib	U2OS cAMP counter	MC4R cAMP antag
Cc1ccc(S(=O)(=O)NCCc2ccccc2)cc1	i	i	i	i	i	i	nt	nt
COc1ccc(C(C(=O)NC2CCCCC2)N(Cc2cccnc2)C(=O)c2snc(C(N)=O)c2N)cc1 (stereo unspecified)	i	i	i	31	i	i	i	i
O=C(COC(=O)[C@H](Cc1ccccc1)NC(=O)c1cccs1)Nc1c(Cl)cccc1Cl	i	i	i	31.3	i	i	14.4	34.6
N=c1oc2ccc(Br)cc2cc1C(=O)NCc1ccccc1	i	i	i	i	i	i	nt	nt
CN(C)c1ccc(S(=O)(=O)NCC(=O)OCC(=O)Nc2cc(Cl)cc(Cl)c2)cc1[N+](=O)[O-]	i	i	i	31	nt	i	19	30
COc1ccc(-c2noc(CN(C(=O)c3ccc4c(c3)OCO4)C(C)C)n2)cc1	i	i	i	i	i	i	nt	nt
S=c1[nH]nc(-c2ccc3ccccc3n2)n1-c1cc(Cl)cc(Cl)c1	i	i	i	32	i	i	i	i
O=C(NC(=S)Nc1cccc([N+](=O)[O-])c1)c1ccccc1	i	i	i	32.7	i	i	i	i
O=C(COC(=O)c1cc(S(=O)(=O)N2CCOCC2)ccc1O)Nc1cc(S(=O)(=O)N2CCCC2)ccc1Cl	i	i	i	30.4	i	i	i	i
N#Cc1ccc(NC(=O)Cn2c3[n+](c4ccc(C(F)(F)F)cc42)CCCCC3)cc1	i	i	i	i	i	i	nt	nt
C=CCn1c(=N)n(CC(=O)c2cccc([N+](=O)[O-])c2)c2ccccc21	i	i	i	i	i	i	nt	nt
Cc1onc(-c2c(F)cccc2Cl)c1C(=O)Nc1nnc(C(F)(F)F)s1	i	i	i	48	i	i	36	74
Cc1ccc(-n2nc3c(c2NC(=O)c2ccc(S(=O)(=O)N4CCOCC4)cc2)CSC3)c(C)c1	i	i	i	32	nt	nt	i	i
CCN(CC)S(=O)(=O)c1ccc(NC(=O)COC(=O)c2cc(S(=O)(=O)Nc3ccc(OC)cc3)ccc2O)cc1	i	i	i	32.3	i	i	i	i
CC(C)C1Cc2ccccc2-c2[nH]c(=S)[nH]c(=O)c21 (stereo unspecified)	i	i	i	36	i	i	21	48
COc1cc(C(C)=O)ccc1OCC(=O)NCC(c1ccc(F)cc1)N1CCOCC1 (stereo unspecified)	i	i	nt	i	i	i	nt	nt
COC(=O)c1ccccc1NC(=O)N1CCN(S(C)(=O)=O)CC1	i	i	i	30.9	i	nt	i	i
CCOC(=O)c1c(NC(=O)C(C)OC(=O)C2=COCCO2)sc2c1CCCC2 (stereo unspecified)	i	i	nt	36	nt	nt	i	i
Cc1cc(C(=O)OCC(=O)c2ccc(Br)s2)no1	i	i	i	37	i	i	i	i
Cc1cc(/C=C2/NC(=O)N(Cc3ccccc3F)C2=O)c(C)n1C	i	i	i	35	i	i	i	i
COc1ccccc1-c1nnc(SCC(=O)Nc2ccc(Cl)cc2Cl)o1	i	i	i	i	i	i	nt	nt
CCOc1cc(NC(=S)NCC2CCCO2)c(OCC)cc1NC(=O)c1ccccc1C (stereo unspecified)	i	i	i	30	i	i	i	i
O=C(NCCOc1nc(N2CCOCC2)nc(N2CCOCC2)n1)Nc1ccccc1	i	i	i	i	i	i	nt	nt
O=C(CSc1ccccn1)N1CCOCC1	i	i	i	29	i	i	i	i
NC(=O)c1ccc(NC(=O)CCc2nc3ccccc3s2)cc1	i	i	i	i	i	i	nt	nt
